Screens (PubChem BioAssay)
NPR2 activator: human GC-B receptor activators, primary screen, HEK293 GC-B cells, cGMP TR-FRET, EC30 CNP; actives 0.11% (n = 370,000); activation, % at 10 µM; Atrial natriuretic peptide receptor 2 (Homo sapiens), P20594; 0% at EC30 CNP, 100% saturating CNP;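 active = activation at 10 µM reaching about 35% in either raw or pattern-adjusted values, limit read from the data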
GRIN3A LBD mod: binders of NR3A ligand-binding domain, primary screen, biophysical, differential scanning fluorimetry, uHTS | Glutamate receptor ionotropic, NMDA 3A (GRIN3A) ligand-binding domain | NR3A LBD differential scanning fluorimetry, Tm shift; 0% = protein alone, 100% = glycine-bound protein | Tm shift relative to glycine control, % at 25 µM | actives 2.5% (n = 340,000) | AID 1259313, 2017;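 active = melting temperature shift of at least 10% of the positive control shift, at one fixed dose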
GASC-1 inh: inhibitors of GASC-1 histone demethylase, primary screen, biochemical, fluorescence, DELFIA europium; GST-JMJD2C(1-420) H3K9me3 demethylation; actives 0.069% (n = 330,000); inhibition, % at 2.35 µM; Lysine-specific demethylase 4C (Homo sapiens), Q9H3R0; AID 2099, 2009;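 active = more than half of a compound's replicate wells show inhibition beyond 50%, single wells judged on their own value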;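 also: signal counts dimethyl H3K9 product captured on neutravidin plate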
NPR1 activator: GC-A stimulated cGMP production enhancers – HEK293 GC-A cells, cGMP TR-FRET, EC30 ANP, primary screen; activation, % at 10 µM; Atrial natriuretic peptide receptor 1 (Homo sapiens), P16066; 0% at EC30 ANP, 100% saturating ANP; actives 0.14% (n = 370,000); AID 1671463, 2021; in the data active = activation above about 40%
aDG glyco act: activators of alpha-DG glycosylation, primary screen, uHTS, Pro5-aDG cells, AlphaScreen. alpha-DG glycosylation AlphaScreen (IIH6); 0% Pro5, 100% B10-LARGE cell signal. activation, % at 10 µM. actives 0.22% (n = 360,000);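 active = activation of at least 8% versus controls, or a plate z-score of at least 8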;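 also: Pro5 are CHO cells carrying HIG-tagged alpha-DG that lacks glycosylation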
Hep lipid drop: inhibitors of hepatocyte lipid droplet formation, primary screen, imaging, high-throughput imaging, BODIPY stain | AML12 mouse hepatocytes, oleate lipid droplets | inhibition, % at 6.5 µM | actives 0.4% (n = 240,000) | AID 1656, 2009;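 active = lipid droplet intensity inhibited by at least 50%, with more than 500 cells counted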
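Assay system: AML12 hepatocytes (mouse); Probe or stimulus: oleic acid at 100 µM to induce lipid droplet formation; Dosing: compound at 6.5 µM only; Schedule: compound with oleate, overnight; Detection: fluorescence imaging, 20x objective, two fields per well; Measure: % inhibition of lipid droplet signal.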
Each line names hits and unclear results; the compound was inactive in the other large screens. A selection: hits, their analogues and other compounds. The true share with any hit is near 3%.

CC(=O)Nc1sc(N/N=C\c2cccc(Cl)c2)nc1-c1cccs1	GRIN3A LBD mod 13.8
COc1ccc(NC(=O)CCNS(=O)(=O)c2cccc3nonc23)cc1Cl	GRIN3A LBD mod 18
O=C(CSc1nnc(-c2c[nH]c3ccccc23)n1C1CC1)NC1CCS(=O)(=O)C1 (stereo unspecified)	none (no result: GRIN3A LBD mod, GASC-1 inh, Hep lipid drop)
CCOC(=O)C1=C(N)Oc2cc(O)ccc2C1c1ccc(Br)cc1 (stereo unspecified)	NPR1 activator 53 (no result: Hep lipid drop)
CSc1cccc(NC(=O)Nc2nc3c(C)cccc3s2)c1	GRIN3A LBD mod 18
C[C@@H]1ON(C)[C@H]2C[C@H]3c4[nH]c5c(-c6cccc(F)c6)cccc5c4CCN3C(=O)[C@@H]12	none (no result: GRIN3A LBD mod, GASC-1 inh, aDG glyco act, Hep lipid drop)
O=[N+]([O-])c1cccc(N/N=C/c2cccc3ccccc23)c1	GRIN3A LBD mod 25
CCOC(=O)N1CCN(C(=O)c2oc3ccc(S(=O)(=O)N(CC)CC)cc3c2C)CC1	none
CCOc1ccc(-c2ccc(/C=C3/C(=N)N4C=CSC4=NC3=O)o2)c([N+](=O)[O-])c1	GRIN3A LBD mod 14
Clc1ccc([C@H]2OC[C@@]3(CNCc4ccccc4)CS[C@H](c4ccc(Cl)cc4)N23)cc1	none (no result: GRIN3A LBD mod, GASC-1 inh, aDG glyco act, Hep lipid drop)
O=C(CCN1C(=O)/C(=C/c2ccccc2F)SC1=S)NCCc1ccc(O)cc1	none
O=C(Nc1ccc(S(=O)(=O)N2CCCC2)cc1)c1ccc([N+](=O)[O-])cc1	GRIN3A LBD mod 27
CCOC(=O)c1cnc(-n2nc(C)cc2C)nc1Nc1ccc(O)cc1	none
COc1ccccc1C(=O)N/N=C/c1c[nH]c2ccccc12	GRIN3A LBD mod 14 (no result: Hep lipid drop)
C[C@@H]1CN([C@H](C)CO)C(=O)CCCn2nncc2CO[C@H]1CN(C)S(=O)(=O)c1ccc(C#N)cc1	none (no result: GRIN3A LBD mod, GASC-1 inh, Hep lipid drop)
CN(C(=O)c1ccccc1C(=O)OCC(=O)Nc1cccc(Br)c1)c1ccccc1	none (no result: Hep lipid drop)
COC(=O)c1ccc(COC(=O)C(CCSC)NC(=O)COc2ccccc2)cc1 (stereo unspecified)	GRIN3A LBD mod 22
COc1ccc(Nc2nc3ccccc3s2)cc1	GRIN3A LBD mod 29
N/C(=N\c1nc2ccccc2o1)NC(=O)c1ccccc1	none
COc1ccc(CNCC#Cc2cccnc2)c(OC)c1	none (no result: GRIN3A LBD mod, GASC-1 inh, aDG glyco act, Hep lipid drop)
CC(=O)Nc1ccc(C(=O)Nc2ccc(S(=O)(=O)N3CCCC3)cc2)cc1	none (no result: Hep lipid drop)
O=C(O)C(c1ccccc1)N1C(=O)/C(=C\c2ccc(-c3ccccc3Cl)o2)SC1=S (stereo unspecified)	GRIN3A LBD mod 31
CC1CCN(S(=O)(=O)c2ccc(C(=O)OC(C)C(=O)N(C)C3CCCCC3)cc2)CC1 (stereo unspecified)	GRIN3A LBD mod 15 (no result: Hep lipid drop)
COc1ccccc1CNC(=O)CN(c1ccc(C)cc1)S(=O)(=O)c1c(C)noc1C	none
O=C(Cc1cccs1)NC1CCCCN(Cc2cccc(Cl)c2)C1=O (stereo unspecified)	none (no result: GRIN3A LBD mod, GASC-1 inh, aDG glyco act, Hep lipid drop)
CCOc1cc(/C=C2\C(=N)N3N=C(S(C)(=O)=O)SC3=NC2=O)ccc1OCCOc1cccc(OC)c1	none
Cc1[nH]c2ccccc2c1/C=N/NC(=O)c1ccc(N)cc1	GRIN3A LBD mod 11
CCN(CC)CCCN1CC(O)=C(c2nc3ccccc3s2)C1=N	GRIN3A LBD mod 18
O=C(N/N=C/c1cccs1)c1cccc(S(=O)(=O)Nc2ccc(Cl)cc2)c1	GRIN3A LBD mod 28 (no result: Hep lipid drop)
COc1ccc(C=NOCC(=O)OCC(=O)Nc2ccc(OC)cc2)cc1	GRIN3A LBD mod 42 (no result: Hep lipid drop)
COc1ccc(/C=C/C(=O)Oc2ccc(/C=N\NC(=O)c3ccc(F)cc3)cc2)cc1	GRIN3A LBD mod 15
O=C(Nc1ccccc1)C1C2CCC3C(CCC21)C3(Cl)Cl (stereo unspecified)	none (no result: Hep lipid drop)
CCCCNC(=S)NCC(c1ccccc1)c1c[nH]c2ccccc12 (stereo unspecified)	GRIN3A LBD mod 30
COc1ccc(NC(=S)NC(NC(=O)/C=C/c2ccccc2)C(Cl)(Cl)Cl)cc1 (stereo unspecified)	none (no result: Hep lipid drop)
OC(CNCCC1C=Nc2ccccc21)Cn1c2ccc(Cl)cc2c2cc(Cl)ccc21 (stereo unspecified)	GRIN3A LBD mod 27
O=C(N/N=C/c1c[nH]c2ccccc12)c1sc2ccccc2c1Cl	GRIN3A LBD mod 35
